{"source": "ChEMBL document CHEMBL1125912", "about": "“Topically active carbonic anhydrase inhibitors. 4. [(Hydroxyalkyl)sulfonyl]benzene and [(hydroxyalkyl)sulfonyl]thiophenesulfonamides” (J Med Chem, 1991)"}
{"species": "Oryctolagus cuniculus", "experiment": "Maximum fall in IOP after 50 microL dose of 0.5% concentration in alpha-CT rabbit model.", "format": "functional", "conditions": "not given", "method_in_brief": "(§1)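 Alpha-chymotrypsinized rabbit model of ocular hypertension. Single 50-µL bilateral instillation of a 0.5% (w/v) solution in 0.5% aqueous (hydroxyethyl)cellulose vehicle. Read-out is the fall in IOP.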", "units": {"Max fall in IOP": "mmHg"}}
{"smiles": "CC(=O)Oc1ccc2cc(S(N)(=O)=O)sc2c1", "Max fall in IOP": -5.5}
{"smiles": "NS(=O)(=O)c1cc2ccc(O)cc2s1", "Max fall in IOP": -5.4}
{"smiles": "CC(=O)OCCCc1ccc(S(N)(=O)=O)cc1", "Max fall in IOP": -4.5}
{"tested_on": "not listed separately", "experiment": "Solubility (buffer pH 7.4)", "format": "physicochemical", "conditions": "read-out: S", "method_in_brief": "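Solubility in 50 mM phosphate buffer, pH 7.4.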", "units": {"solubility": "µg/mL"}}
{"smiles": "CC(=O)OCCCCCc1ccc(S(N)(=O)=O)cc1", "solubility": 1200}
{"smiles": "CC(=O)OCCCS(=O)(=O)c1ccc(S(N)(=O)=O)s1", "solubility": 920}
{"smiles": "NS(=O)(=O)c1ccc(CCCCO)cc1", "solubility": 14700}
{"smiles": "Nc1cc(S(N)(=O)=O)ccc1S(=O)(=O)CCO", "solubility": 13200}
{"smiles": "CC(C)(O)CCSc1ccc(S(N)(=O)=O)cc1", "solubility": 400}
{"smiles": "NS(=O)(=O)c1ccc(S(=O)(=O)CCO)c(F)c1", "solubility": 3300}
{"smiles": "NS(=O)(=O)c1ccc(S(=O)(=O)CCCO)c(F)c1", "solubility": 6600}
{"smiles": "NS(=O)(=O)c1ccc(S(=O)(=O)CCO)cc1", "solubility": 6600}
{"smiles": "NS(=O)(=O)c1ccc(S(=O)(=O)CCCCO)s1", "solubility": 9900}
{"smiles": "NS(=O)(=O)c1ccc(SCCCCCO)cc1", "solubility": 600}
{"smiles": "CC(C)COC(=O)OCCCS(=O)(=O)c1ccc(S(N)(=O)=O)s1", "solubility": 80}
{"smiles": "CC(C)(O)CCS(=O)(=O)c1ccc(S(N)(=O)=O)cc1", "solubility": 3500}
{"smiles": "COCC(=O)OCCCS(=O)(=O)c1ccc(S(N)(=O)=O)s1", "solubility": 970}
{"smiles": "NS(=O)(=O)c1ccc(S(=O)(=O)CCCO)cc1", "solubility": 7200}
{"smiles": "NS(=O)(=O)c1ccc(SCCO)c([N+](=O)[O-])c1", "solubility": 500}
{"smiles": "Nc1cc(S(N)(=O)=O)ccc1S(=O)(=O)CCCO", "solubility": 8400}
{"smiles": "NS(=O)(=O)c1ccc(CCCCCO)cc1", "solubility": 2600}
{"smiles": "NS(=O)(=O)c1ccc(S(=O)(=O)CCCCO)c(F)c1", "solubility": 4300}
{"smiles": "NS(=O)(=O)c1ccc(SCCCO)c(C(=O)O)c1", "solubility": 8800}
{"smiles": "NS(=O)(=O)c1ccc(SCCCO)c(Cl)c1", "solubility": 280}
{"smiles": "CC(=O)OCCCc1ccc(S(N)(=O)=O)cc1", "solubility": 1600}
{"smiles": "NS(=O)(=O)c1ccc(SCCCCO)c(F)c1", "solubility": 1000}
{"tested_on": "not listed separately", "experiment": "Partition coefficient (pH 7.4)", "format": "ADME", "conditions": "octanol/water", "method_in_brief": "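1-Octanol/phosphate buffer partition at pH 7.4 and 0.1 ionic strength. The compound was equilibrated between the phases and the concentration in each phase was measured by UV spectrophotometry.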"}
{"smiles": "CC(=O)OCCCCCc1ccc(S(N)(=O)=O)cc1", "D": 73}
{"smiles": "CC(=O)OCCCS(=O)(=O)c1ccc(S(N)(=O)=O)s1", "D": 1.47}
{"smiles": "NS(=O)(=O)c1ccc(CCCCO)cc1", "D": 3.7}
{"smiles": "Nc1cc(S(N)(=O)=O)ccc1S(=O)(=O)CCO", "D": 0.25}
{"smiles": "CC(C)(O)CCSc1ccc(S(N)(=O)=O)cc1", "D": 25.2}
{"smiles": "NS(=O)(=O)c1ccc(S(=O)(=O)CCO)c(F)c1", "D": 0.25}
{"smiles": "NS(=O)(=O)c1ccc(S(=O)(=O)CCCO)c(F)c1", "D": 0.39}
{"smiles": "NS(=O)(=O)c1ccc(S(=O)(=O)CCO)cc1", "D": 0.14}
{"smiles": "NS(=O)(=O)c1ccc(S(=O)(=O)CCCCO)s1", "D": 0.46}
{"smiles": "NS(=O)(=O)c1ccc(SCCCCCO)cc1", "D": 10.9}
{"smiles": "CC(C)(O)CCS(=O)(=O)c1ccc(S(N)(=O)=O)cc1", "D": 0.82}
{"smiles": "COCC(=O)OCCCS(=O)(=O)c1ccc(S(N)(=O)=O)s1", "D": 0.72}
{"smiles": "NS(=O)(=O)c1ccc(S(=O)(=O)CCCO)cc1", "D": 0.23}
{"smiles": "NS(=O)(=O)c1ccc(SCCO)c([N+](=O)[O-])c1", "D": 2.4}
{"smiles": "Nc1cc(S(N)(=O)=O)ccc1S(=O)(=O)CCCO", "D": 0.33}
{"smiles": "NS(=O)(=O)c1ccc(CCCCCO)cc1", "D": 11}
{"smiles": "NS(=O)(=O)c1ccc(S(=O)(=O)CCCCO)c(F)c1", "D": 0.55}
{"smiles": "NS(=O)(=O)c1ccc(SCCCO)c(C(=O)O)c1", "D": 0.01}
{"smiles": "NS(=O)(=O)c1ccc(SCCCO)c(Cl)c1", "D": 39}
{"smiles": "CC(=O)OCCCc1ccc(S(N)(=O)=O)cc1", "D": 9.6}
{"smiles": "NS(=O)(=O)c1ccc(SCCCCO)c(F)c1", "D": 19}
{"tested_on": "Oryctolagus cuniculus", "experiment": "Tested in vivo for the IOP (intraocular pressure) recovery after 50 uL dose of 2% concentration in albino rabbits.", "format": "functional, Eye", "conditions": "not given", "method_in_brief": "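Conscious albino rabbits. Aqueous humor production was assessed indirectly by IOP recovery rate. A single bilateral 50-µL instillation of 2% (w/v) in 0.5% aqueous (hydroxyethyl)cellulose vehicle was given. Results are percent change from control, tested by Dunnett's two-tailed test (P<0.05).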", "units": {"Change from control": "%"}}
{"smiles": "CC(=O)OCCCCCc1ccc(S(N)(=O)=O)cc1", "Change from control": -33}
{"smiles": "CC(=O)Oc1ccc2cc(S(N)(=O)=O)sc2c1", "Change from control": -43}
{"smiles": "CC(C)(O)CCSc1ccc(S(N)(=O)=O)cc1", "Change from control": -51}
{"smiles": "NS(=O)(=O)c1ccc(S(=O)(=O)CCO)c(F)c1", "Change from control": -37}
{"smiles": "NS(=O)(=O)c1ccc(S(=O)(=O)CCCO)c(F)c1", "Change from control": -43}
{"smiles": "NS(=O)(=O)c1ccc(S(=O)(=O)CCO)cc1", "Change from control": -41}
{"smiles": "NS(=O)(=O)c1ccc(S(=O)(=O)CCCO)cc1", "Change from control": -37}
{"smiles": "NS(=O)(=O)c1ccc(CCCCCO)cc1", "Change from control": -38}
{"smiles": "NS(=O)(=O)c1cc2ccc(O)cc2s1", "Change from control": -31}
{"smiles": "CC(=O)OCCCc1ccc(S(N)(=O)=O)cc1", "Change from control": -18}
{"species": "Oryctolagus cuniculus", "experiment": "Maximum fall in IOP after 50uL dose of 0.5% concentration in alpha-CT rabbit model; ns = 'no significant statistical change'", "format": "functional, organism-based", "conditions": "not given", "method_in_brief": "as §1"}
{"smiles": "CC(C)(O)CCSc1ccc(S(N)(=O)=O)cc1", "Max fall in IOP": "No significance"}
{"smiles": "NS(=O)(=O)c1ccc(S(=O)(=O)CCO)c(F)c1", "Max fall in IOP": "No significance"}
{"smiles": "NS(=O)(=O)c1ccc(S(=O)(=O)CCCO)cc1", "Max fall in IOP": "No significance"}
{"species": "Oryctolagus cuniculus", "experiment": "Maximum fall in IOP after 50 uL dose of 0.5% concentration in alpha-CT rabbit model.", "format": "functional", "conditions": "not given", "method_in_brief": "as §1", "units": {"Max fall in IOP": "mmHg"}}
{"smiles": "CC(=O)OCCCCCc1ccc(S(N)(=O)=O)cc1", "Max fall in IOP": -6.4}
{"smiles": "NS(=O)(=O)c1ccc(S(=O)(=O)CCO)cc1", "Max fall in IOP": -10.8}
{"tested_on": "not listed separately", "experiment": "Dissociation constant (pKa) (determined in 30% EtOH/water)", "format": "physicochemical", "conditions": "not given"}
{"smiles": "CC(=O)OCCCCCc1ccc(S(N)(=O)=O)cc1", "pKa": 10.3}
{"smiles": "CC(=O)OCCCS(=O)(=O)c1ccc(S(N)(=O)=O)s1", "pKa": 8.05}
{"smiles": "NS(=O)(=O)c1ccc(CCCCO)cc1", "pKa": 10.3}
{"smiles": "Nc1cc(S(N)(=O)=O)ccc1S(=O)(=O)CCO", "pKa": 9.5}
{"smiles": "CC(C)(O)CCSc1ccc(S(N)(=O)=O)cc1", "pKa": 10}
{"smiles": "NS(=O)(=O)c1ccc(S(=O)(=O)CCO)c(F)c1", "pKa": 9}
{"smiles": "NS(=O)(=O)c1ccc(S(=O)(=O)CCCO)c(F)c1", "pKa": 9.02}
{"smiles": "NS(=O)(=O)c1ccc(S(=O)(=O)CCO)cc1", "pKa": 9.38}
{"smiles": "NS(=O)(=O)c1ccc(S(=O)(=O)CCCCO)s1", "pKa": 8.67}
{"smiles": "NS(=O)(=O)c1ccc(SCCCCCO)cc1", "pKa": 9.25}
{"smiles": "CC(C)(O)CCS(=O)(=O)c1ccc(S(N)(=O)=O)cc1", "pKa": 9.28}
{"smiles": "COCC(=O)OCCCS(=O)(=O)c1ccc(S(N)(=O)=O)s1", "pKa": 8.1}
{"smiles": "NS(=O)(=O)c1ccc(S(=O)(=O)CCCO)cc1", "pKa": 8.98}
{"smiles": "NS(=O)(=O)c1ccc(SCCO)c([N+](=O)[O-])c1", "pKa": 9.42}
{"smiles": "Nc1cc(S(N)(=O)=O)ccc1S(=O)(=O)CCCO", "pKa": 9.15}
{"smiles": "NS(=O)(=O)c1ccc(CCCCCO)cc1", "pKa": 10.3}
{"smiles": "NS(=O)(=O)c1ccc(S(=O)(=O)CCCCO)c(F)c1", "pKa": 9.18}
{"smiles": "NS(=O)(=O)c1ccc(SCCCO)c(C(=O)O)c1", "pKa": 9.94}
{"smiles": "NS(=O)(=O)c1ccc(SCCCO)c(Cl)c1", "pKa": 9.45}
{"smiles": "CC(=O)OCCCc1ccc(S(N)(=O)=O)cc1", "pKa": 10.2}
{"smiles": "NS(=O)(=O)c1ccc(SCCCCO)c(F)c1", "pKa": 9.82}
{"biological_target": "Carbonic anhydrase 2 (Homo sapiens, UniProt P00918)", "experiment": "Inhibitory activity against human carbonic anhydrase II using pH stat assay", "format": "functional", "conditions": "read-out: I50", "units": {"IC50": "nM"}}
{"smiles": "CC(=O)OCCCS(=O)(=O)c1ccc(S(N)(=O)=O)s1", "IC50": 5}
{"smiles": "NS(=O)(=O)c1ccc(CCCCO)cc1", "IC50": 15}
{"smiles": "Nc1cc(S(N)(=O)=O)ccc1S(=O)(=O)CCO", "IC50": 51}
{"smiles": "CC(C)(O)CCSc1ccc(S(N)(=O)=O)cc1", "IC50": 20}
{"smiles": "NS(=O)(=O)c1ccc(S(=O)(=O)CCO)c(F)c1", "IC50": 5}
{"smiles": "NS(=O)(=O)c1ccc(S(=O)(=O)CCCO)c(F)c1", "IC50": 4.5}
{"smiles": "NS(=O)(=O)c1ccc(S(=O)(=O)CCO)cc1", "IC50": 24}
{"smiles": "NS(=O)(=O)c1ccc(S(=O)(=O)CCCCO)s1", "IC50": 2.3}
{"smiles": "NS(=O)(=O)c1ccc(SCCCCCO)cc1", "IC50": 4.3}
{"smiles": "CC(C)(O)CCS(=O)(=O)c1ccc(S(N)(=O)=O)cc1", "IC50": 25}
{"smiles": "COCC(=O)OCCCS(=O)(=O)c1ccc(S(N)(=O)=O)s1", "IC50": 4.5}
{"smiles": "NS(=O)(=O)c1ccc(S(=O)(=O)CCCO)cc1", "IC50": 12}
{"smiles": "NS(=O)(=O)c1ccc(SCCO)c([N+](=O)[O-])c1", "IC50": 21}
{"smiles": "Nc1cc(S(N)(=O)=O)ccc1S(=O)(=O)CCCO", "IC50": 23}
{"smiles": "NS(=O)(=O)c1ccc(CCCCCO)cc1", "IC50": 8}
{"smiles": "NS(=O)(=O)c1ccc(S(=O)(=O)CCCCO)c(F)c1", "IC50": 4}
{"smiles": "NS(=O)(=O)c1ccc(SCCCO)c(C(=O)O)c1", "IC50": 10000}
{"smiles": "NS(=O)(=O)c1ccc(SCCCO)c(Cl)c1", "IC50": 9}
{"smiles": "NS(=O)(=O)c1ccc(SCCCCO)c(F)c1", "IC50": 1.5}
{"species": "Oryctolagus cuniculus", "experiment": "Maximum fall in IOP after 50 uL dose of 0.5% concentration in alpha-CT rabbit model", "format": "functional", "conditions": "not given", "method_in_brief": "as §1", "units": {"Max fall in IOP": "mmHg"}}
{"smiles": "NS(=O)(=O)c1ccc(S(=O)(=O)CCCO)c(F)c1", "Max fall in IOP": -6.2}
